We go through one molecule from ChEMBL document CHEMBL4433207, “Novel Isoxazole Derivatives with Potent FXR Agonistic Activity Prevent Acetaminophen-Induced Liver Injury” (ACS Med Chem Lett, 2019).

Assay [1] concerns Mus musculus. Put plainly: Hepatoprotective activity against APAP-induced acute liver injury in C57BL/6N mouse assessed as increase in APAP metabolism by measuring increase in APAP-glucuronide level at 30 mg/kg, po administered 45 min after APAP challenge by LC-MS/MS analysis. In kind it is functional, organism-based. Summed up: (§1)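 C57Bl6 mice given a single 500 mg/kg APAP dose, with test agent at 30 mg/kg; surviving mice sacrificed 24 h later, blood and liver collected. Endpoints: serum AST/ALT, liver H&E histology, hepatic Ugt1a1/Ugt2b1/Sult1a1 mRNA, hepatic GSH, SOD activity and MDA, and plasma APAP, APAP-glucuronide and APAP-sulfate by LC–MS/MS. Mean ± SEM, 5–8 animals per group.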

Assay [2] concerns the target T1, G-protein coupled bile acid receptor 1 (Homo sapiens) (UniProt Q8TDU6).
T1 sequence (whole entry): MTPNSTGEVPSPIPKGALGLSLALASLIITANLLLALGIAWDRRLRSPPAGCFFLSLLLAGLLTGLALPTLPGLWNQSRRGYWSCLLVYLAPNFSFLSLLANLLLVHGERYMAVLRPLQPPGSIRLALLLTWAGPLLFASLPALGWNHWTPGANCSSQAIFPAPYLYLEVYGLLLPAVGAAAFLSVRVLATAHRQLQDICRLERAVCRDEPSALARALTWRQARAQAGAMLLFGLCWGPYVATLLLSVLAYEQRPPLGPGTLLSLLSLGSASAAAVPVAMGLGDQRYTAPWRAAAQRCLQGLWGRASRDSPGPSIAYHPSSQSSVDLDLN
Put plainly: Agonist activity at human GPBAR1 expressed in HEK293T cells at 10 uM after 18 hrs by cAMP response element driven luciferase reporter gene assay. In kind it is functional, cell-based. Background: In a reporter assay the amount or activity of a reporter protein is the signal.

In assay [3] the test system is Mus musculus. Description: Hepatoprotective activity against APAP-induced acute liver injury in C57BL/6N mouse assessed as APAP plasma concentration at 30 mg/kg, po administered 45 min after APAP challenge by LC-MS/MS analysis (reference value: 1000 nM). Format: functional, organism-based. Summed up:
as §1

Assay [4] concerns Mus musculus. Description: Hepatoprotective activity against APAP-induced acute liver injury in C57BL/6N mouse assessed as upregulation of SULT1A1 mRNA levels at 30 mg/kg, po administered 45 mins after APAP challenge. In kind it is functional, organism-based. The method in brief: as §1
Assay [5] concerns Mus musculus. Put plainly: Hepatoprotective activity against APAP-induced acute liver injury in C57BL/6N mouse assessed as upregulation of UGT1A1 mRNA levels at 30 mg/kg, po administered 45 mins after APAP challenge. In kind it is functional, organism-based. Summed up: as §1

Active and inactive are the calls of the source. The calls are words filed in the database; no cut-off is given here.

`CC(C)c1onc(-c2c(Cl)cccc2Cl)c1COc1ccc(COc2ccc(C(=O)O)cc2)cc1`: the result with Mus musculus [1], in the assay on Mus musculus [4] and in the assay with Mus musculus [5] was Active. Moreover, the result in assay [2] was inactive. In addition, the Cp in the assay on Mus musculus [3] was 615 nM.
